The source made the active and inactive calls. The rule behind the calls is not given here.
Key:
Estrogen receptor [1] = biological target: T1, Estrogen receptor (Homo sapiens, UniProt P03372); experiment: Induction of ERalpha degradation in human MCF7 cells in phenol red free RPMI medium containing 5% charcoal dextran-treated FBS incubated for 4 hrs by SP1 and anti-ER rabbit monocolnal antibody based in-cell Western assay
T1 sequence (P03372 whole entry): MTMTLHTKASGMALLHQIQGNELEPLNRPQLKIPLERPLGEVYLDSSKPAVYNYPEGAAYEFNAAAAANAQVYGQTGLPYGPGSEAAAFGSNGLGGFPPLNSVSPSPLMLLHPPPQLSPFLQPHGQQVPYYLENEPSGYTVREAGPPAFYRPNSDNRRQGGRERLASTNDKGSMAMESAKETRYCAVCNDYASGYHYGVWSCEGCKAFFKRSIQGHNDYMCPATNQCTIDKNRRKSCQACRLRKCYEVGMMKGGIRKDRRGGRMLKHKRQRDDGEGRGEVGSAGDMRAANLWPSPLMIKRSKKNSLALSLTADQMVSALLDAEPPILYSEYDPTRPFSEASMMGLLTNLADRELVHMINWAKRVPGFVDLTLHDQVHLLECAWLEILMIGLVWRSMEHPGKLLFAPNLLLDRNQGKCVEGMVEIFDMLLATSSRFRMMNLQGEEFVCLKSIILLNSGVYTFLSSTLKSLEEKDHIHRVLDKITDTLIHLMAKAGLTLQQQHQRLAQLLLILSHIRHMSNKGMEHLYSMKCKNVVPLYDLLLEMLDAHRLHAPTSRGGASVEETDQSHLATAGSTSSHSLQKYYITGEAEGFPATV

MCF7 [2] = experiment: Antiproliferative activity against human MCF7 cells assessed as reduction in cell proliferation in RPMI containing 10% FBS incubated for 5 days by Cell-titer-Glo assay; type: functional, cell-based; details: MCF7, 120 h
Procedure, shortened: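 MCF-7 cells, 640/well in RPMI with 10% FBS and 20 mM HEPES, adhered overnight; 10-point 1:5 dilution series (10–0.000005 µM final) for 5 days. CellTiter-Glo luminescence, cell-free medium background subtracted, percent viability vs untreated cells; n ≥ 3.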

[3] = AUC in mouse at 10 mg/kg, po; type: ADME, organism-based; details: in vivo
Procedure, shortened: (§1)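 Mouse or rat PK: single intravenous dose 3 mg/kg or oral dose 10 mg/kg, vehicle PEG400/PVP/Tween 80/0.5% CMC in water (9:0.5:0.5:90).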

Estrogen receptor [4] = biological target: T1, Estrogen receptor; experiment: Binding affinity to ERalpha (unknown origin)
Rattus norvegicus [5] = experiment: Reduction in uterine wet weight in ethynyl estradiol-stimulated CD-IGS rat at 1 mg/kg, po dosed daily for 3 days by gavage followed 15 mins later by 0.1 mg/kg, po ethynyl estradiol and measured 24 hrs after last dose by immature rat uterine wet weight assay; type: functional
Procedure, shortened: (§2)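 Female immature CD-IGS rats, 21 days old on arrival; oral gavage of vehicle or compound daily for 3 days, ethynyl estradiol 0.1 mg/kg orally 15 min after each dose. Day 4, 24 h post-dose, plasma taken, then uterus removed and weighed. Reduction = 100 x (VehicleEE – Cpd)/(VehicleEE – Vehicle).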

Rattus norvegicus [6] = experiment: Reduction in uterine wet weight in ethynyl estradiol-stimulated CD-IGS rat at 10 mg/kg, po dosed daily for 3 days by gavage followed 15 mins later by 0.1 mg/kg, po ethynyl estradiol and measured 24 hrs after last dose by immature rat uterine wet weight assay; type: functional; procedure, shortened: as §2
Rattus norvegicus [7] = experiment: In-vivo inverse agonist activity at ERalpha in CD-IGS rat assessed as reduction in uterine wet weight at 10 mg/kg, po dosed daily for 3 days by gavage and measured 24 hrs after last dose by immature rat uterine wet weight assay relative to basal level; type: functional, organism-based
Procedure, shortened: (§3)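 Immature CD-IGS rats given compound orally for 3 days without ethynyl estradiol (agonist mode); on day 4, 24 h after dosing, uterus removed and weighed; wet weight normalized to total body weight.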

[8] = Clearance in mouse at 3 mg/kg, iv; type: ADME, organism-based; details: in vivo; procedure, shortened: as §1
[9] = Volume of distribution at steady state in mouse at 3 mg/kg, iv; type: ADME, organism-based; details: in vivo, read-out: Vdss; procedure, shortened: as §1
[10] = Half life in mouse at 3 mg/kg, iv; type: ADME, organism-based; details: in vivo; procedure, shortened: as §1
[11] = Cmax in mouse at 10 mg/kg, po; type: ADME, organism-based; parameters: dose 10 mg/kg, route oral; details: in vivo; procedure, shortened: as §1
[12] = AUC (0 to infinity) in mouse at 10 mg/kg, po; type: ADME, organism-based; parameters: dose 10 mg/kg, route oral, time infinity; details: in vivo
[13] = Oral bioavailability in mouse at 10 mg/kg; type: ADME, organism-based; details: in vivo; procedure, shortened: as §1
[14] = Clearance in rat at 3 mg/kg, iv; type: ADME, organism-based; details: in vivo; procedure, shortened: as §1
[15] = Volume of distribution at steady state in rat at 3 mg/kg, iv; type: ADME, organism-based; details: in vivo, read-out: Vdss; procedure, shortened: as §1
[16] = Half life in rat at 3 mg/kg, iv; type: ADME, organism-based; details: in vivo; procedure, shortened: as §1
[17] = Cmax in rat at 10 mg/kg, po; type: ADME, organism-based; parameters: dose 10 mg/kg, route oral; details: in vivo; procedure, shortened: as §1
[18] = AUC (0 to infinity) in rat at 10 mg/kg, po; type: ADME, organism-based; parameters: dose 10 mg/kg, route oral, time infinity; details: in vivo
[19] = Oral bioavailability in rat at 10 mg/kg; type: ADME, organism-based; details: in vivo; procedure, shortened: as §1
MCF7 [20] = experiment: Antitumor activity against human MCF7 cells xenografted in nu/nu mouse model of tamoxifen-sensitive breast cancer xenograft implanted with 17beta-estradiol time release pellets assessed as reduction tumor volume at 6 mg/kg, po qd for 4 weeks; type: functional, organism-based
MCF7 [21] = experiment: Antitumor activity against human MCF7 cells xenografted in nu/nu mouse model of tamoxifen-resistant breast cancer xenograft implanted with 17beta-estradiol time release pellets assessed as reduction tumor volume at 60 mg/kg, po qd for 4 weeks; type: functional, organism-based
Procedure, shortened: (§4)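 Female nu/nu mice with 0.72 mg 60-day 17β-estradiol pellets bearing MCF-7 tumors, pretreated with oral tamoxifen citrate; at ~150-250 mm3 (mean 200 mm3) randomized, tamoxifen stopped, then dosed daily for 4 weeks; tumor volume (length x width2/2) and body weight twice weekly.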

[22] = AUC in human MCF7 cells xenografted nu/nu mouse implanted with 17beta-estradiol time release pellets dosed orally once daily for 4 weeks; type: ADME, organism-based; details: in vivo, po
Rattus norvegicus [23] = experiment: Reduction in uterine wet weight in ethynyl estradiol-stimulated CD-IGS rat at 60 mg/kg, po dosed daily for 3 days by gavage followed 15 mins later by 0.1 mg/kg, po ethynyl estradiol and measured 24 hrs after last dose by immature rat uterine wet weight assay; type: functional; procedure, shortened: as §2
Rattus norvegicus [24] = experiment: In-vivo agonist activity at ERalpha in CD-IGS rat assessed as increase in uterine wet weight at 60 mg/kg, po dosed daily for 3 days by gavage and measured 24 hrs after last dose by immature rat uterine wet weight assay; type: functional, organism-based; procedure, shortened: as §3
MCF7 [25] = experiment: Antitumor activity against human MCF7 cells xenografted in nu/nu mouse model of tamoxifen-sensitive breast cancer xenograft implanted with 17beta-estradiol time release pellets assessed as reduction tumor volume at 60 mg/kg, po qd for 4 weeks; type: functional, organism-based
MCF7 [26] = experiment: Antitumor activity against human MCF7 cells xenografted in nu/nu mouse model of tamoxifen-resistant breast cancer xenograft implanted with 17beta-estradiol time release pellets assessed as reduction tumor volume at 120 mg/kg, po qd for 4 weeks; type: functional, organism-based; procedure, shortened: as §4
Rattus norvegicus [27] = experiment: In-vivo agonist activity at ERalpha in CD-IGS rat assessed as increase in uterine wet weight at 10 mg/kg, po dosed daily for 3 days by gavage and measured 24 hrs after last dose by immature rat uterine wet weight assay; type: functional, organism-based; procedure, shortened: as §3

SMILES | IC50 (Estrogen receptor [1]) [nM] | IC50 (MCF7 [2]) [nM] | AUC [3] [ng·h/mL] | further results
CC1=C(c2cccc(O)c2)C(c2ccc(OCCN3CC[C@H](C)C3)cc2)Oc2ccc(O)cc21 (some centres undefined) | 0.2 | 0.3 | – | –
CC1=C(c2cccc(O)c2)C(c2ccc(OCCN3CC[C@@H](C)C3)cc2)Oc2ccc(O)cc21 (some centres undefined) | 0.4 | 0.2 | – | –
CC1=C(c2cccc(O)c2)C(c2ccc(OCCN3CCC(C)CC3)cc2)Oc2ccc(O)cc21 (centres undefined) | 0.2 | 0.2 | – | –
CC1=C(c2ccc(C#N)cc2)C(c2ccc(OC[C@H](C)N3CC[C@@H](C)C3)cc2)Oc2ccc(O)cc21 (some centres undefined) | – | 10 | 2000 | IC50 (Estrogen receptor [1]; mcf7): 1.5 nM
CC1=C(c2cccc(O)c2)C(c2ccc(OCCN3CCCCCC3)cc2)Oc2ccc(O)cc21 (centres undefined) | 0.2 | 0.2 | – | –
CC1=C(c2ccc(O)cc2)[C@H](c2ccc(OCCN3CCCCC3)cc2)Oc2cc(O)ccc21 [ACOLBIFENE] | – | – | 90 | –
CC1=C(c2cccc(O)c2)C(c2ccc(OC[C@H](C)N3CCCCC3)cc2)Oc2ccc(O)cc21 (some centres undefined) | 0.2 | 0.1 | – | –
CC1=C(c2cccc(O)c2)C(c2ccc(OC[C@H](C)N3CC[C@@H](C)C3)cc2)Oc2ccc(O)cc21 (some centres undefined) | 0.2 | 0.2 | 590 | IC50 (Estrogen receptor [4]): 5.1 nM; inhibition (INH) (Rattus norvegicus [5]): 99%; inhibition (INH) (Rattus norvegicus [6]): 111%; Activity (Rattus norvegicus [7]): Active; clearance [8]: 38 mL/min/kg; Vd [9]: 6.2 L/kg; half-life [10]: 216 min; Cmax [11]: 100 ng/mL; AUC(0-inf) [12]: 590 ng·h/mL; bioavailability [13]: 13%; clearance [14]: 33 mL/min/kg; Vd [15]: 8 L/kg; half-life [16]: 174 min; Cmax [17]: 140 ng/mL; AUC(0-inf) [18]: 930 ng·h/mL; bioavailability [19]: 18%; Activity (MCF7 [20]): Active; Activity (MCF7 [21]): Active; AUC at 672 h [22]: 4600 ng·h/mL
CC/C(=C(\c1ccccc1)c1ccc(OCCN(C)C)cc1)c1ccccc1 [TAMOXIFEN] | – | – | – | inhibition (INH) (Rattus norvegicus [23]): 78%; Activity (Rattus norvegicus [24]): Active; Activity (MCF7 [25]): Active; Activity (MCF7 [26]): inactive
CC1=C(c2cccc(O)c2)C(c2ccc(OC[C@@H](C)N3CC[C@H](C)C3)cc2)Oc2ccc(O)cc21 (some centres undefined) | 0.2 | 0.2 | – | –
CC1=C(c2ccc(O)cc2)C(c2ccc(OC[C@H](C)N3CC[C@@H](C)C3)cc2)Oc2cc(O)ccc21 (some centres undefined) | 0.3 | 0.2 | 120 | –
CC1=C(c2cccc(O)c2)[C@@H](c2ccc(OC[C@H](C)N3CC[C@@H](C)C3)cc2)Oc2ccc(O)cc21 | 9.7 | 59 | – | IC50 (Estrogen receptor [4]): 136 nM
CC1=C(c2cccc(O)c2)C(c2ccc(OC[C@H](C)N3CCC3)cc2)Oc2ccc(O)cc21 (some centres undefined) | 0.9 | 0.1 | – | –
CC1=C(c2cccc(O)c2)C(c2ccc(OC[C@@H](C)N3CCCC3)cc2)Oc2ccc(O)cc21 (some centres undefined) | 0.3 | 0.2 | – | inhibition (INH) (Rattus norvegicus [6]): 84%; Activity (Rattus norvegicus [27]): Active
CC1=C(c2ccccc2)C(c2ccc(OC[C@H](C)N3CC[C@@H](C)C3)cc2)Oc2ccc(O)cc21 (some centres undefined) | 0.4 | 0.4 | 1000 | –
CC1=C(c2cccc(O)c2)C(c2ccc(OC[C@@H](C)N3CC[C@@H](C)C3)cc2)Oc2ccc(O)cc21 (some centres undefined) | 0.3 | 0.2 | – | –

— ChEMBL document CHEMBL4145684 (J Med Chem, 2018)
